Only some compounds are listed: those with a hit (about 3.7% of all), similar ones and a draw of the others.
Mdm2 ligase inh – inhibitors of human Mdm2 E3 ubiquitin ligase; cell-based MDM2 ubiquitination luciferase reporter, 2 h; 0 = plate control, 100 = twice control, blank-subtracted; signal enhancement, % at 5 µM; hit rate 0.11% among 210,000; AID 1230;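 active = signal enhancement of 30% or more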;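 note: luminescence tracks abundance of the self-degrading MDM2-luciferase fusion protein; higher signal means inhibition of MDM2 E3 ligase activity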
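Test system: mammalian cells stably expressing self-ubiquitinating, self-degrading MDM2 E3–luciferase fusion; Amount: 2000 cells in each well; Medium: DMEM; Schedule: 4 h settle plus 2 h compound, 37 °C; Technique: SteadyLite luciferase luminescence after 15 min room-temperature reagent incubation; Benchmarks: plate control and blank wells.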
Mdm2-MdmX inh – inhibitors of human Mdm2/MdmX interaction; O15151+Q00987; AID 485346; SaOS-2 split-luciferase Mdm2/MdmX complementation, luminescence; inhibition, % at 8 µM; hit rate 3% among 330,000;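 active = inhibition of at least 50% at 8 µM in the primary screen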
B2AR ag – agonists of human beta-2 adrenergic receptor inducing internalization. P07550. Am2.2-beta2AR cells, FAP receptor internalization, flow cytometry. response, % (concentration not given with the values). hit rate 0.43% among 340,000;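 active = response above a set limit, near 3 SD of response in nonfluorescent compounds, cut at about 42% in these data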
UPR XBP1 act – adaptive UPR (XBP1) activation; hit rate 0.33% among 330,000; CHO-XBP1 luciferase reporter, IRE1-XBP1 UPR activation, luminescence; percent of tunicamycin response, DMSO as zero; AID 463104; activation, % at 20 µM;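 active = versus positive control, 20 µM dose yields 30% or more activation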;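 note: 100% = tunicamycin at 10 µg/mL and 0% = DMSO only wells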
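Assay system: IRE1-XBP1 luciferase reporter CHO line. Input: 1000 cells/well. Buffer or medium: F12 with 10% serum. Doses: 20 µM, 1% DMSO. Times: overnight seeding at 37 °C, 6 h compound treatment at 37 °C. Technique: Steady-Glo luciferase glow luminescence, 10 min after reagent addition.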
UPR CHOP act – activators of apoptotic arm of unfolded protein response (CHOP) | CHO-CHOP luciferase reporter, UPR activation, luminescence; percent of tunicamycin response over DMSO baseline | AID 449763 | hit rate 0.34% among 330,000 | activation, % at 10 µM;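 active = at 10 µM dose, activation of 40% or more, normalized to positive control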;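 note: 100% = tunicamycin at 10 µg/mL and 0% = DMSO alone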
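measured by = luciferase luminescence | assay system = CHO-CHOP cells, stable luciferase reporter of PERK-eIF2a-CHOP signalling | amount = 500 reporter cells seeded per well | timing = 6 h compound exposure at 37 °C after overnight seeding | controls = positive tunicamycin 10 µg/mL, negative DMSO alone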
Dynein transport – blocks dynein driven cargo transport along microtubules | 3617.4 mouse cells, GR-EGFP nuclear translocation imaging; test concentration mostly 20 µM; stimulated with dexamethasone, 1 µM; active compounds read low | z-score, hits read low | hit rate 0.47% among 220,000 | AID 1381;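 active = plate z-score of nuclear minus cytoplasmic receptor signal below a set negative limit, without overly bright fluorescence or cell loss, cut at about -3.5 in these data, passing the limit was not always enough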;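 note: z-score of nuclear minus cytoplasmic ring GR-EGFP intensity difference per well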
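Also added – dexamethasone, 1.0 µM final · Buffer or medium – tet-free, stripped-serum medium · Schedule – induction 48 h, compound 1 h, agonist 30 min · Detection – formaldehyde fixation, Hoechst nuclear stain, 10x automated fluorescence imaging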
Beta2AR ag CP1 – activates human beta-2 adrenergic receptor; shares compounds with B2AR ag; Am2.2-beta2AR cells, FAP surface receptor, flow cytometry; active compounds read low; percent response (surface receptor), % at 10 µM; hit rate 25% among 1,100; AID 540358;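 active = surface receptor percent response at or below 58%, roughly 3 SD from nonfluorescent compounds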
FAP fluor counter – flagged in Am2.2 fluorescence counterscreen for beta-2AR agonists | Am2.2 cells, FAP fluorogen flow cytometry; active compounds read low | calls only at 10 µM | 1,100 tested, under 10 active | shares compounds with B2AR ag;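 active = percent response below a set limit in fluorescence channel 1 and below 50% in channel 8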
Active calls of the source: *; i = inactive; x = not tested or not shown; + = active, no number.

SMILES | Mdm2 ligase inh | Mdm2-MdmX inh | B2AR ag | UPR XBP1 act | UPR CHOP act | Dynein transport | Beta2AR ag CP1 | FAP fluor counter
CCOC(=O)c1[nH]ncc1CN1CCCC(C(=O)c2ccc(OC)c(OC)c2)C1 (stereo unspecified) | -3 | 2 | 47* | 0 | 0 | -0.57 | 82 | i
Cc1cccc(CN2CCC(Oc3ccc(C(=O)N4CCCCC4)cc3)CC2)c1 | x | 14 | 12 | -7 | 2 | x | 86 | i
CCN(C(=O)CN1CCCC(C)C1)c1c(N)n(Cc2ccccc2)c(=O)[nH]c1=O (stereo unspecified) | x | -11 | -3 | 1 | 0 | x | x | x
NC(=O)NC(CC(=O)N1CCc2ccccc2C1)c1ccc(Cl)cc1 (stereo unspecified) | x | 6 | 7 | -1 | -1 | x | x | x
CCN(c1ccccc1)S(=O)(=O)c1ccc(Cl)c(NC(=O)CSc2ncn[nH]2)c1 | -4 | 36 | 6 | -3 | -2 | -0.026 | x | x
Cc1ccc(NC(=O)CN2C(=O)/C(=C3\SC(=S)N(C4CCS(=O)(=O)C4)C3=O)c3ccccc32)cc1 (stereo unspecified) | -16 | x | 49* | x | x | -0.1 | 83 | i
O=C(c1ccco1)N1CCCC(c2nc3c(nnn3Cc3c(Cl)cccc3Cl)c(=O)[nH]2)C1 (stereo unspecified) | x | 16 | 50* | 0 | 0 | x | 124 | i
Cc1cc(C)n2nc(C(=O)Nc3cccc(S(=O)(=O)N(C)c4ccccc4)c3)nc2n1 | x | -18 | 75* | 1 | 0 | -0.57 | 12* | i
NC(=O)c1cc2c3ccccc3ccn2c1-c1ccccc1 | x | x | 43* | x | x | -1.4 | 101 | i
N=c1n(CC(=O)c2ccc([N+](=O)[O-])cc2)c2ccccc2n1Cc1ccccc1Cl | -12 | x | 93* | x | x | 1.6 | 24* | +
COc1ccc(C(=O)Oc2cccc3cccnc23)cc1[N+](=O)[O-] | -8 | -25 | 6 | 5 | -1 | 0.12 | x | x
COCCN(Cc1ccccc1)C(=O)C1CCN(C(=O)Nc2ccccc2)CC1 | x | 3 | 1 | 0 | 0 | x | x | x
CC1CN(c2sc(S(C)(=O)=O)nc2S(=O)(=O)c2ccc(Cl)cc2)CC(C)O1 (stereo unspecified) | x | 27 | 2 | -4 | 1 | x | x | x
O=C(CCCCCn1c(=O)[nH]c2ccsc2c1=O)NCc1ccc2c(c1)OCO2 | -6 | 15 | 113* | 0 | 3 | -0.13 | 26* | i
CCN(Cc1nc2ccccc2c(=O)[nH]1)C(=O)c1ccc(C)c(NC(=O)c2ccco2)c1 | x | 1 | -6 | 0 | 3 | x | x | x
CCN(c1ccc2c(c1)OCO2)S(=O)(=O)c1cc(Br)cc2c1N(C(C)=O)CC2 | 4 | 8 | 80* | -2 | -1 | -0.59 | 47* | i
COCCN(C(=O)CSc1nnc(-c2ccccc2F)n1N)c1c(N)n(Cc2ccccc2)c(=O)[nH]c1=O | x | -5 | -16 | 0 | 1 | x | x | x
CCCOC1CCCN(C(=O)c2cc(COc3ccc(F)c(F)c3)on2)C1 (stereo unspecified) | x | -62 | -1 | -3 | 3 | x | x | x
O=C(CN1CCOCC1)N1CCN(c2nnc(-c3ccccc3)c3ccccc23)CC1 | -13 | 4 | 69* | -2 | 0 | 0.71 | 59 | i
COc1ccc(S(=O)(=O)N2CCC(C(=O)NCCC(=O)Nc3ccc(Cl)cc3)CC2)cc1 | x | 8 | -9 | -5 | -1 | x | x | x
O=C(CN(c1ccccc1F)S(=O)(=O)c1ccccc1)NC1CCCCCC1 | -10 | 0 | 53* | 2 | 0 | -0.57 | 107 | i
O=C(OCC(=O)N1CCCc2ccccc21)c1ccccc1NCCO | x | 11 | 0 | -2 | 0 | x | x | x
Cc1ccc(S(=O)(=O)N(Cc2cccnc2)Cc2cc3ccccc3[nH]c2=O)cc1 | x | -15 | -11 | -6 | -1 | x | 154 | i
COc1cc2c(cc1OC)[C@@H](NC(=O)CCc1ccccc1)[C@H](OCc1ccccc1)C2 | x | 10 | 7 | -2 | 1 | x | x | x
CNc1ccc([N+](=O)[O-])cc1-c1nc2ccccc2[nH]c1=O | -16 | 15 | 61* | -1 | -1 | -0.77 | 91 | i
SMILES | Mdm2 ligase inh | Mdm2-MdmX inh | B2AR ag | UPR XBP1 act | UPR CHOP act | Dynein transport | Beta2AR ag CP1 | FAP fluor counter
CCC(NC(=O)c1cc(COc2ccc(C)nc2)on1)c1ccc(C)cc1 (stereo unspecified) | x | 23 | -3 | -2 | -1 | x | 128 | i
CN(C(=O)COC(=O)c1ccc2c(=O)n3c(nc2c1)CCC3)c1ccccc1 | 1 | 14 | -13 | 2 | 0 | 0.21 | x | x
Cc1ccccc1-c1nc2c3ccccc3nc(=S)n2[nH]1 | x | x | 7 | x | x | x | 119 | i
CCn1nc(NS(=O)(=O)c2ccc([N+](=O)[O-])cc2)c2cc3ccccc3nc21 | x | 13 | 64* | -4 | 0 | x | 118 | i
Cc1cc(C)cc(NC(=O)C(OC(=O)c2sccc2C)c2ccccc2)c1 (stereo unspecified) | -9 | -11 | 64* | -1 | 4 | 1.5 | 95 | i
Cc1cc(OCC(=O)N[C@@H](CSCc2ccccc2)C(=O)O)c2c(C)c(C)c(=O)oc2c1 | x | 18 | -5 | 4 | 1 | x | x | x
COc1ccc(C(=O)NCCCN2CCN(CCCNC(=O)c3ccc(OC)c(OC)c3)CC2)cc1OC | x | -6 | 1 | -1 | -1 | x | 100 | i
Cc1ccc(C(=O)OCC(=O)Nc2nc(-c3ccccc3)cs2)cc1NC(=O)c1ccco1 | x | 9 | 54* | 9 | 3 | 1.3 | 38* | i
O=C(CCCCCn1c(=S)[nH]c2ccccc2c1=O)NCc1ccc2c(c1)OCO2 | -10 | 10 | 113* | -2 | -2 | -0.43 | 29* | i
COC(=O)c1ccccc1S(=O)(=O)C(C)(C)C | 0 | 2 | 2 | 2 | 0 | 0.48 | x | x
O=C(NC1CCCc2ccccc21)c1ccc(Br)cc1 (stereo unspecified) | -1 | 7 | 4 | -2 | 0 | -0.9 | x | x
COC(=O)c1cc(S(=O)(=O)N2CCN(c3ccc(OC)cc3)CC2)cn1C | x | 21 | 5 | -9 | -2 | x | x | x
CCCN(CCC)C(=O)c1ccc2nc(-c3ccc(OC)c(OC)c3)c(-c3ccc(OC)c(OC)c3)nc2c1 | x | 30 | 43* | 0 | 4 | x | 123 | i
O=[N+]([O-])c1cccc(Oc2cnccn2)c1 | x | -9 | 0 | -3 | 2 | x | x | x
O=C(Nc1nccs1)C1CC(=O)N(CCc2ccc(F)cc2)C1 (stereo unspecified) | x | 23 | -1 | -5 | 3 | x | x | x
Cc1cc(Br)ccc1NC(=O)CNC(=O)CSc1ncccn1 | x | -5 | 1 | 3 | 0 | x | x | x
COc1cc(C#Cc2c(-c3cncn3C)n(C)c3ccc(-c4ccc5[nH]ccc5c4)cc23)cc(OC)c1 | x | 26 | 15 | 8 | 7 | x | x | x

Assay outcomes: PubChem BioAssay, several laboratories
